# Test results from ChEMBL document CHEMBL4382250, “Structure-based exploration and pharmacological evaluation of N-substituted piperidin-4-yl-methanamine CXCR4 chemokine receptor antagonists” (Eur J Med Chem, 2019).
# Calls of active or inactive are those of the source. No cut-off for these calls is given here.
# How the values were obtained:
# [1] = target: T1, C-X-C chemokine receptor type 4 (Homo sapiens, UniProt P61073); experiment: Displacement of [125I]-CXCL12 from human CXCR4 receptor expressed in HEK293T cell membranes after 2 hrs by scintillation counting analysis
# Method in brief: (§1)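 Membranes (5 µg/well) from HEK293T transiently transfected with hCXCR4, incubated 2 h at 25 °C with 50 pM ¹²⁵I-CXCL12 in HEPES pH 7.4 buffer with CaCl₂, MgCl₂, NaCl, 1% BSA. Filtration through PEI-soaked GF/C, then scintillation counting. Non-specific binding defined by 10⁻⁵ M IT1t; three-parameter fit for pIC₅₀. Single-point displacement at 100 μM vs IT1t (100%). N = 3, triplicate.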
# [2] = target: T1, C-X-C chemokine receptor type 4; experiment: Displacement of [125I]-CXCL12 from human CXCR4 receptor expressed in HEK293T cell membranes at 100 uM after 2 hrs by scintillation counting analysis relative to IT1t; method in brief: as §1
# [3] = target: T1, C-X-C chemokine receptor type 4; experiment: Displacement of CXCL12-red from human NLuc-tagged CXCR4 receptor expressed in HEK293T cell membranes at 100 uM after 2 hrs by NanoBRET assay relative to IT1t
# Method in brief: (§2)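 Membranes (10 µg/well) from HEK293G cells stably expressing sig-NLuc–CXCR4 (G418-selected), in HBSS pH 7.4. CXCL12-red (50 nM) and competitor added together, 2 h at 37 °C; 10 µM furimazine, emissions at 460 and >610 nm read 5 min later, BRET ratio >610/460. Normalized to buffer (0%) and IT1t (100%); N = 3, triplicate.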
# [4] = target: T1, C-X-C chemokine receptor type 4; experiment: Displacement of CXCL12-red from human NLuc-tagged CXCR4 receptor expressed in HEK293T cell membranes after 2 hrs by NanoBRET assay; method in brief: as §2
# [5] = target: T1, C-X-C chemokine receptor type 4; experiment: Antagonist activity at human DEF3-fused CXCR4 receptor expressed in HEK293T cells co-expressing DAN1-HA-Galphaq/i5 assessed as inhibition of CXCL12-induced IP3 accumulation at 100 uM after 90 mins in presence of [3H]-myo-inositol by scintillation counting analysis relative to IT1t; type: functional, cell-based
# Method in brief: (§3)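 HEK293T co-transfected (PEI) with CXCR4 and HA-Gαq/i5, moved next day to poly-L-lysine wells and labelled overnight with 1 µCi/mL [³H]-myo-inositol in inositol-free DMEM. Antagonist dilutions with 10 nM CXCL12, 10 mM LiCl, 0.05% BSA in HEPES saline pH 7.4, 1.5 h at 37 °C. InsP isolated on […] columns, then scintillation counted. Single-point at 100 μM vs IT1t; N ≥ 3, triplicate.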
# [6] = target: T1, C-X-C chemokine receptor type 4; experiment: Antagonist activity at human DEF3-RLuc fused CXCR4 receptor expressed in HEK293T cells co-expressing DEF3-Beta-arrestin-2-mVenus assessed as inhibition of CXCL12-induced beta-arrestin2 recruitment at 100 uM preincubated for 60 mins followed by CXCL12 addition measured after 20 mins by BRET assay relative to IT1t; type: cell-based
# Method in brief: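 HEK293T cells transiently co-transfected (PEI) with hCXCR4-RLuc and β-arrestin-2-mVenus, assayed two days later in HBSS. Compound given 60 min before 10 nM CXCL12 with 5 µM coelenterazine-h; RLuc (480 nm) and 540 nm read after 20 min. BRET ratio expressed as fold over vehicle. Single-concentration inhibition at 100 μM, IT1t as 100%. N = 3, triplicate.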
# [7] = target: T1, C-X-C chemokine receptor type 4; experiment: Antagonist activity at human DEF3-RLuc fused CXCR4 receptor expressed in HEK293T cells co-expressing DEF3-Beta-arrestin-2-mVenus assessed as inhibition of CXCL12-induced beta-arrestin2 recruitment preincubated for 60 mins followed by CXCL12 addition measured after 20 mins by BRET assay; type: cell-based
# [8] = target: T1, C-X-C chemokine receptor type 4; experiment: Antagonist activity at human DEF3-fused CXCR4 receptor expressed in HEK293T cells co-expressing DAN1-HA-Galphaq/i5 assessed as inhibition of CXCL12-induced IP3 accumulation after 90 mins in presence of [3H]-myo-inositol by scintillation counting analysis; type: functional, cell-based; method in brief: as §3
# [9] = target: T1, C-X-C chemokine receptor type 4; experiment: Non-competitive antagonist activity at human CXCR4 receptor expressed in HEK293T cells co-expressing galphai1 assessed as inhibition of CXCL12-induced receptor activation up to 100 uM preincubated for 30 mins followed by CXCL12 addition and measured after 20 mins by FRET assay; type: cell-based
# Method in brief: (§4)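 HEK293T transfected (Effectene) with CXCR4 and a Gαi1 FRET sensor, seeded on poly-D-lysine, read 24 h later at 37 °C in HEPES buffer pH 7.3. Antagonist at 0.1, 1, 10 or 100 µM (final, from DMSO) for 30 min, 5 min pre-read, then increasing CXCL12, FRET read 20 min (ex 420, em 485/540 nm). CXCL12 curves built per antagonist level; 3–5 repeats.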
# [10] = target: T1, C-X-C chemokine receptor type 4; experiment: Displacement of [125I]-CXCL12 from human CXCR4 receptor expressed in HEK293T cell membranes at 63 uM after 2 hrs by scintillation counting analysis relative to IT1t
# Method in brief: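 hCXCR4 membranes from transiently transfected HEK293T, competing against ¹²⁵I-CXCL12 at 40 pM, 2 h at 25 °C, filtration and scintillation counting. Percentage displacement by ligand at 63 μM relative to IT1t at 63 μM (100%). N = 3, triplicate.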
# [11] = target: T1, C-X-C chemokine receptor type 4; experiment: Competitive antagonist activity at human CXCR4 receptor expressed in HEK293T cells co-expressing galphai1 assessed as inhibition of CXCL12-induced receptor activation up to 100 uM preincubated for 30 mins followed by CXCL12 addition and measured after 20 mins by FRET assay; type: cell-based; method in brief: as §4
# T1 sequence (P61073 whole entry): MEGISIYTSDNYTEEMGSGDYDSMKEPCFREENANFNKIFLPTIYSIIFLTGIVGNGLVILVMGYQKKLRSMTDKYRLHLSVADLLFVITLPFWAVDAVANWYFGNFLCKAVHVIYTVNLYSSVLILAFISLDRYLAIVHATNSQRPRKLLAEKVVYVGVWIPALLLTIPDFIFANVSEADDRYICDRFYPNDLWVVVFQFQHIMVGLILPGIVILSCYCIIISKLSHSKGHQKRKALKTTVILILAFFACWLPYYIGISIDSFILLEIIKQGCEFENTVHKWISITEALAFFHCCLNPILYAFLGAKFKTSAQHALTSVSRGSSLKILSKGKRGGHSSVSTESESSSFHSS
Compound,IC50 [1] [nM],inhibition [2] [%],also measured
NCC1CCN(CC2CCCCC2)CC1,> 10000,59,
Cc1cccc(CNCC2CCN(Cc3ccccc3Cl)CC2)c1,158,63,inhibition [3]: 73%; IC50 [4]: 1000 nM; inhibition [5]: 87%; inhibition [6]: 97%; IC50 [7]: 3160 nM; IC50 [8]: 1000 nM; inhibition [8]: Dose-dependent effect; inhibition [9]: Active
Cc1ccccc1CN1CCC(CN)CC1,> 10000,81,
COc1ccccc1CN1CCC(CNCc2cccc(C)c2)CC1,794,84,
NCCC1CCN(Cc2ccccc2Cl)CC1,> 10000,56,
Clc1cccc(CNCC2CCN(Cc3ccccc3Cl)CC2)c1,316,65,
Clc1ccccc1CN1CCC(CNCc2ccc3ccccc3c2)CC1,501,78,
Cc1cccc(CNCC2CCN(Cc3cccc(Cl)c3)CC2)c1,2510,86,
Clc1ccccc1CN1CCC(CNCc2c[nH]cn2)CC1,1000,96,
Clc1ccc(CNCC2CCN(Cc3ccccc3Cl)CC2)cc1,631,80,
CN(C)CCCNCc1ccc(Cl)c(Cl)c1,> 10000,,inhibition [10]: 70%
NCC1CCN(Cc2ccc(Cl)c(Cl)c2)CC1,> 10000,67,
Cc1cccc(CNCC2CCN(Cc3ccc(Cl)cc3)CC2)c1,10000,86,
Oc1ccc(CNCC2CCN(Cc3ccccc3Cl)CC2)cc1,316,98,
Cc1ccccc1CNCC1CCN(Cc2ccccc2Cl)CC1,251,72,
Clc1ccccc1CN1CCC(CNCc2ccccc2)CC1,316,87,inhibition [3]: 84%; IC50 [4]: 794 nM; inhibition [5]: 93%; inhibition [6]: 103%; IC50 [7]: 3980 nM; inhibition [11]: Active; IC50 [8]: 2000 nM; inhibition [8]: Dose-dependent effect
Cc1cccc(CNCC2CCN(Cc3cccc(Cl)c3Cl)CC2)c1,794,74,
NCC1CCN(Cc2ccccc2Cl)CC1,10000,,inhibition [10]: 69%

Compound,IC50 [1] [nM],inhibition [2] [%],also measured
Clc1ccccc1CN1CCC(CNCc2cccnc2)CC1,2000,89,
Clc1ccccc1CNCC1CCN(Cc2ccccc2Cl)CC1,200,80,
Clc1ccccc1CN1CCC(CNCc2cccc(Cl)c2Cl)CC1,2510,13,
Oc1ccc(CN2CCC(CNCc3ccccc3)CC2)cc1,> 10000,65,IC50 [7]: > 31600 nM; IC50 [8]: > 31600 nM
CCC[C@H](C)c1cc(CN(C)C)c(O)cc1CN(C)C,,,inhibition [10]: > 50%
Cc1ccc(CNCC2CCN(Cc3ccccc3Cl)CC2)cc1,1000,62,
COc1ccccc1CN1CCC(CNCc2ccccc2)CC1,2510,85,
Cc1cccc(CNCC2CCN(Cc3c(Cl)cccc3Cl)CC2)c1,251,60,
COc1ccc(CNCC2CCN(Cc3ccccc3Cl)CC2)cc1,1260,88,
CCc1cccc(CNCC2CCN(Cc3ccccc3OC)CC2)c1,794,81,
Clc1ccccc1CN1CCC(CNCC2CCCCC2)CC1,3160,77,
CCCNCC1CCN(Cc2ccccc2C)CC1,,,inhibition [10]: > 50%
c1cc(CN2CCCNCCNCCCNCC2)ccc1CN1CCCNCCNCCCNCC1,,,inhibition [11]: Active
Clc1ccccc1CN1CCC(CNCc2ccc3c(c2)OCO3)CC1,251,72,
c1ccc(CNCC2CCN(Cc3ccccc3)CC2)cc1,10000,72,
COc1ccccc1CN1CCC(CN)CC1,> 10000,67,
Clc1ccccc1CN1CCC(CNCc2cccc(-c3ccccc3)c2)CC1,501,98,inhibition [3]: 98%; IC50 [4]: 631 nM; inhibition [5]: 94%; inhibition [6]: 102%; IC50 [7]: 2510 nM; IC50 [8]: 1260 nM; inhibition [8]: Dose-dependent effect; inhibition [9]: Active
